Bioassay records (PubChem)
The list is not random: actives were taken first. Their share in the collection is about 1.7%.
HCV core dimer – inhibitors of HCV core protein dimerization, primary screen, biochemical, TR-FRET, high-throughput. TR-FRET GST/Flag-core106 dimerization, 1536-well. inhibition, % at 5 µM. AID 1899, 2009. 300,000 tested, 0.33% active;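 active = inhibition above the mean of all tested compounds plus 3 SD, set per screening campaign, cut at about 45% in these data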
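Test system: GST/Flag-tagged HCV core106 proteins; Medium: KF-containing HEPES buffer, pH 7.45, DTT, CHAPS, BSA; Times: compound-protein-antibody incubation 4 h at 22.5 °C; Detection: TR-FRET 671 and 617 nm emission; Benchmarks: wells lacking GST-core106 and wells with excess unlabelled core106.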
EBNA-1 inh – EBNA-1 DNA-binding inhibitors, primary screen, biochemical, fluorescence polarization | 300,000 tested, 0.34% active | AID 1950, 2009 | inhibition, % at 14.8 µM; in the data active = inhibition above about 28%
ZTA counter – ZTA (EBV) inhibition in EBNA-1 counter-screen | P03206 | inhibition, % at 11 µM | ZTA-DNA binding, fluorescence polarization | 320,000 tested, 0.15% active; in the data active = inhibition above about 33%
Target sequence (P03206 whole entry, looked up): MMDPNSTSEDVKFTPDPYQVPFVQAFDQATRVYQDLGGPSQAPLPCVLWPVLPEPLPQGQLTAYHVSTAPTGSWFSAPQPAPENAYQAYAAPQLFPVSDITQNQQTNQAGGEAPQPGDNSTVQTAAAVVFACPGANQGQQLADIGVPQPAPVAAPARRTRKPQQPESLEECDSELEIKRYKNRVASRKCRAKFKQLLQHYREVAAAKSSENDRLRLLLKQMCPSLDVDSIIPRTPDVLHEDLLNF
PP5 inh – PP5 phosphatase inhibitors, primary screen, biochemical, fluorescence; AID 1987, 2009; purified PP5c, OMFP substrate fluorescence; inhibition, % at 6.7 µM; Serine/threonine-protein phosphatase 5 (Homo sapiens), P53041; 320,000 tested, 0.18% active;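 active = inhibition above the campaign's mean inhibition across all tested compounds plus 3 SD, cut at about 9.5% in these data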;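 also: 0% = DMSO only and 100% = 100 µM cantharidin control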
PP1 counter – PP1-alpha phosphatase inhibitors, primary screen, counter-screen for PP5 inhibitor project, biochemical, fluorescence, OMFP substrate, single point | Serine/threonine-protein phosphatase PP1-alpha catalytic subunit (Homo sapiens), P62136 | purified PP1alpha | inhibition, % at 6.7 µM | 320,000 tested, 0.9% active | AID 2235, 2010;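 active = inhibition above the mean inhibition of all tested compounds plus 3 SD, computed separately for each screening campaign, cut at about 15% in these data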
PP1 inh confirm – PP1 phosphatase inhibitors, confirmation, biochemical, fluorescence, OMFP substrate, triplicate; AID 2358, 2010; shares compounds with PP1 counter; 1,900 tested, 52% active; purified PP1alpha; inhibition, % at 6.7 µM;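 active = mean PP1 inhibition above a set limit taken from the earlier primary screen, cut at about 15% in these data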
PP5 inh counter – PP5 phosphatase inhibition by PP1 hits, confirmation, counter-screen for PP1 inhibitor project, biochemical, fluorescence, triplicate; shares compounds with PP1 counter; purified PP5c, OMFP fluorescence; inhibition, % at 6.7 µM; 1,900 tested, 4% active;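 active = mean PP5 inhibition over triplicate wells above about 9.5% taken from the earlier PP1 screen, limit read from the data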
The depositor's hits bear a star; / = no result shown.

SMILES	HCV core dimer	EBNA-1 inh	ZTA counter	PP5 inh	PP1 counter	PP1 inh confirm	PP5 inh counter
S=C(Sc1ccc(Cl)cc1)Sc1ccc(Cl)cc1	-4	6	-7	0	2	/	/
CC(=O)Nc1ccc(NC(=O)COC(=O)c2ccccc2SCC(=O)N2CCCC2)cc1	2	-3	-7	-1	58*	-1	-6
CCn1c(CSc2nc3ccccc3[nH]2)nc2cc(C(=O)O)ccc21	1	19	29	0	1	/	/
Oc1c(CN2CCN(c3ccccn3)CC2)cc(Cl)c2cccnc12	-6	-5	12	3	26*	30*	-5
O=C(CCN1C(=O)/C(=C\c2ccccc2)SC1=S)Nc1ccc(C(=O)O)cc1	6	-1	-10	2	20*	9	0
Cc1cc(C)cc(NC(=O)[C@@H](NC(=O)c2ccco2)C(C)C)c1	14	5	9	-1	-1	/	/
COc1ccc(CCNc2ccc(C(CC(N)=O)NC(=O)c3ccc(Br)cc3)cc2[N+](=O)[O-])cc1 (stereo not given)	21	7	4	0	18*	25*	-2
O=C(COC(=O)/C=C/c1ccc(Br)o1)Nc1ccc2[nH]c(=O)[nH]c2c1	90*	5	-5	3	21*	25*	3
